Measured values reported in ChEMBL document CHEMBL3232906, “2-Amino-3-(phenylsulfanyl)norbornane-2-carboxylate: an appealing scaffold for the design of Rac1-Tiam1 protein-protein interaction inhibitors” (J Med Chem, 2014).
Calls of active or inactive are those of the source. No cut-off for these calls is given here.

Columns and labels:
[1] = species on record: Homo sapiens; assay: Antimigratory activity against human smooth muscle cells assessed as inhibition of PDGF-BB-induced cell motility at 10 uM measured for 16 hrs by video microscopic analysis; assay type: functional, cell-based
Procedure, shortened: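 SMCs seeded at 2 × 10^4 per well of 24-well tray in DMEM + 10% FCS, moved to 0.4% FCS for 48 h. Compound added at 10 μM final together with PDGF-BB 20 ng/mL. Time-lapse video microscopy at 37 °C for 16 h; cells manually tracked and distance covered measured for 10 cells per condition from three independent experiments, mean ± SD.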

[2] = molecular target: Transforming protein RhoA (Homo sapiens) (UniProt P61586); assay: Activation of RhoA in human smooth muscle cells assessed as PDGF-BB stimulated GTP bound protein level at 10 uM preincubated for 4 hrs followed by PDGF-BB stimulation measured after 2 mins by G-LISA assay; assay type: cell-based
Sequence of Transforming protein RhoA (Homo sapiens) (P61586 whole entry): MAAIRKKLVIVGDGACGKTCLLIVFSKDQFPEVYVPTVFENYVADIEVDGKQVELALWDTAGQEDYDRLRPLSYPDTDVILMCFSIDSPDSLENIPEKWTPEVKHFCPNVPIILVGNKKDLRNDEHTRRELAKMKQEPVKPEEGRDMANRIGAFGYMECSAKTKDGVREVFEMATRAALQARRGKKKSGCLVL
Procedure, shortened: (§1)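 Cultured human aortic SMCs seeded at 2 × 10^5/35 mm dish in DMEM + 10% FCS, switched after 24 h to 0.4% FCS for 48 h. Compounds (DMSO stocks) added at 10 μM final for 4 h, then PDGF-BB 20 ng/mL for 2 min. Lysates analysed by G-LISA (RBD-coated plate, antibody/HRP detection) for Rac1–GTP or RhoA–GTP. Mean ± SD of triplicates.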

[3] = molecular target: T1, Ras-related C3 botulinum toxin substrate 1/T-lymphoma invasion and metastasis-inducing protein 1 (Homo sapiens, UniProt P63000+Q13009); assay: Inhibition of Rac1-Tiam1 interaction in human smooth muscle cells assessed as reduction of PDGF-BB stimulated GTP bound Rac1 level preincubated for 4 hrs followed by PDGF-BB stimulation measured after 2 mins by G-LISA assay; assay type: cell-based
Procedure, shortened: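 SMCs serum-starved (0.4% FCS, 48 h) after seeding at 2 × 10^5/35 mm dish, treated 4 h with compound at 1, 2.5, 5 and 10 μM final, then stimulated with PDGF-BB 20 ng/mL for 2 min. Rac1–GTP in lysates read by G-LISA (Rac1-RBD plate, primary antibody plus HRP secondary). IC50 from concentration–response; triplicates, mean ± SD.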

[4] = molecular target: T1, Ras-related C3 botulinum toxin substrate 1/T-lymphoma invasion and metastasis-inducing protein 1; assay: Inhibition of Rac1-Tiam1 interaction in human smooth muscle cells assessed as reduction of PDGF-BB stimulated GTP bound Rac1 level at 10 uM preincubated for 4 hrs followed by PDGF-BB stimulation measured after 2 mins by G-LISA assay relative to control; assay type: cell-based; procedure, shortened: as §1

Row | Structure (SMILES) | inhibition [1] | Activity [2] | IC50 [3] [µM] | inhibition [3] | inhibition [4]
1 | CCOC(=O)[C@]1(N)[C@@H]2C[C@@H](C[C@H]2c2cccc(Nc3ccc(N)cc3)c2)[C@@H]1Sc1ccccc1 (relative stereo) | Active | Active | 2.5 | Dose-dependent effect | 75%
2 | CCOC(=O)[C@@]1(N)[C@@H]2C[C@@H](C[C@H]2c2cccc(Nc3ccc(N)cc3)c2)[C@@H]1Sc1ccccc1 (relative stereo) |  | Active |  |  | Active
3 | CCOC(=O)[C@@]1(N)[C@@H]2C[C@@H]([C@@H](c3cccc(Nc4ccc(N)cc4)c3)C2)[C@@H]1Sc1ccccc1 (relative stereo) |  | Active |  |  | Active
4 | CCOC(=O)[C@]1(N)[C@@H]2C[C@@H](C[C@H]2c2cccc(Nc3ccc(N)cc3)c2)[C@H]1Sc1ccccc1 (relative stereo) |  | Active |  |  | Active
5 | CCOC(=O)[C@]1(N)[C@@H]2C[C@@H]([C@@H](c3cccc(Nc4ccc(N)cc4)c3)C2)[C@@H]1Sc1ccccc1 (relative stereo) |  | Active |  |  | Active
6 | CCOC(=O)[C@]1(N)[C@@H]2C[C@@H]([C@@H](c3cccc(Nc4ccc(N)cc4)c3)C2)[C@H]1Sc1ccccc1 (relative stereo) |  | Active |  |  | Active
